Test [1] addresses T1, Nitric oxide synthase, inducible (Homo sapiens, UniProt P35228). The test can be described thus: Inhibition of human iNOS expressed in human HEK293 cells assessed as nitrite accumulation at 100 uM after 18 hrs by 2,3-diaminonapthalene assay. The format is cell-based. The procedure, abridged:
(§1)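 Transiently transfected cells plated at 5e5 cells/ml; compounds added immediately by pin transfer. Incubated 18 h for nitrite accumulation. Fluorescence (ex 360/em 425 nm) read after raising pH with NaOH (0.12 N final). Values are mean of three experiments with SD. At 100 µM, <50% inhibition is reported as >100.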

Test [2] addresses T2, Nitric oxide synthase 1 (Homo sapiens, UniProt P29475). The test can be described thus: Inhibition of human nNOS expressed in HEK293 cells assessed as inhibition ionomycin-induced nitric oxide production at 100 uM incubated for 24 hrs measured after 18 hrs of ionomycin challenge by 2,3-diaminonaphthalene assay. The format is cell-based. The procedure, abridged:
(§2)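 Transiently transfected cells plated at 5e5 cells/ml; compounds added immediately by pin transfer. Incubated 24 h with compound, then activated by ionophore (0.8 µM final). Fluorescence (ex 360/em 425 nm) read after raising pH with NaOH (0.12 N final). Values are mean of three experiments with SD. At 100 µM, <50% inhibition is reported as >100.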

Test [3] deals with T3, Nitric oxide synthase 3 (Homo sapiens) (UniProt P29474).
T3 sequence (whole entry): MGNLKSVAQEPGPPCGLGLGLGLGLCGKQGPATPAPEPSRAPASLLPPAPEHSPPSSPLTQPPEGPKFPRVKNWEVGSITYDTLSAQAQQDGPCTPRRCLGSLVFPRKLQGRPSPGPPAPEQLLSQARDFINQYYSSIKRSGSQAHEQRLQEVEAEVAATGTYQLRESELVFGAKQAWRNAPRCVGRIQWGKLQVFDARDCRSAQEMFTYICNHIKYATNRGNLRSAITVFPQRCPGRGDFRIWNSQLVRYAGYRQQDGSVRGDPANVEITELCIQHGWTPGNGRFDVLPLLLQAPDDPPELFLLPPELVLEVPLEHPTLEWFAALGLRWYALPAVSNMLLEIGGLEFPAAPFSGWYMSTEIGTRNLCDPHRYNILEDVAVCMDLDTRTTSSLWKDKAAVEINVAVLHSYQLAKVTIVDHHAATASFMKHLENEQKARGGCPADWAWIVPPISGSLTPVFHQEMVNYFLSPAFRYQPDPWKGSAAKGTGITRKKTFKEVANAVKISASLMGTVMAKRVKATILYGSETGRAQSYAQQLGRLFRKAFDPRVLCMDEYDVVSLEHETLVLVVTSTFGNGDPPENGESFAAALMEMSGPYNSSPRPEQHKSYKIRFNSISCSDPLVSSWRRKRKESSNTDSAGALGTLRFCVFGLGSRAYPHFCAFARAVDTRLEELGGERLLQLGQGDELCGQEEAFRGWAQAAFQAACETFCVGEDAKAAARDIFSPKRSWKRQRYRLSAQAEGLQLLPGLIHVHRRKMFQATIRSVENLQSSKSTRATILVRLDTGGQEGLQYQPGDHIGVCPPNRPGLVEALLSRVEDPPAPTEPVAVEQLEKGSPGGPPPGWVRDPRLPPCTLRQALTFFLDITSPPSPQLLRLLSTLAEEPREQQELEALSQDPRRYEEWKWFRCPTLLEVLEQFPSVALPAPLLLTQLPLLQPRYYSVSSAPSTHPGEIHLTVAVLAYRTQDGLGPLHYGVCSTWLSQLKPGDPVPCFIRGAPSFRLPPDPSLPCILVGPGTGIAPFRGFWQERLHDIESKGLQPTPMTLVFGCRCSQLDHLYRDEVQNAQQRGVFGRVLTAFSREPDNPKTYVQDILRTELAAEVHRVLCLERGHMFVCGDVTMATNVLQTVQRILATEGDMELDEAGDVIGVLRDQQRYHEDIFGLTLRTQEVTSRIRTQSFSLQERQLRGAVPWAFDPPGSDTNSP
The test can be described thus: Inhibition of human eNOS expressed in HEK293 cells assessed as inhibition A23187-induced nitric oxide production at 100 uM incubated for 24 hrs measured after 18 hrs of A23187 challenge by 2,3-diaminonaphthalene assay. It is filed as cell-based. The procedure, abridged:
as §2

The target in test [4] is T2, Nitric oxide synthase 1. The test can be described thus: Inhibition of human nNOS expressed in HEK293 cells assessed as inhibition ionomycin-induced nitric oxide production incubated for 24 hrs measured after 18 hrs of ionomycin challenge by 2,3-diaminonaphthalene assay. It is filed as cell-based. Summed up: as §2
For test [5], the target named is T1, Nitric oxide synthase, inducible. The test can be described thus: Inhibition of human iNOS expressed in human HEK293 cells assessed as nitrite accumulation after 18 hrs by 2,3-diaminonapthalene assay. It is filed as cell-based. Summed up: as §1
For test [6], the target named is T4, Nitric oxide synthase 3 (Homo sapiens, UniProt P29474).
T4 sequence (P29474 whole entry): T3 sequence (whole entry)
The test can be described thus: Inhibition of human eNOS expressed in HEK293 cells assessed as inhibition A23187-induced nitric oxide production incubated for 24 hrs measured after 18 hrs of A23187 challenge by 2,3-diaminonaphthalene assay. It is filed as cell-based. The procedure, abridged: as §2

For test [7], the target named is T5, Nitric oxide synthase, inducible (Mus musculus) (UniProt P29477).
T5 sequence (whole entry): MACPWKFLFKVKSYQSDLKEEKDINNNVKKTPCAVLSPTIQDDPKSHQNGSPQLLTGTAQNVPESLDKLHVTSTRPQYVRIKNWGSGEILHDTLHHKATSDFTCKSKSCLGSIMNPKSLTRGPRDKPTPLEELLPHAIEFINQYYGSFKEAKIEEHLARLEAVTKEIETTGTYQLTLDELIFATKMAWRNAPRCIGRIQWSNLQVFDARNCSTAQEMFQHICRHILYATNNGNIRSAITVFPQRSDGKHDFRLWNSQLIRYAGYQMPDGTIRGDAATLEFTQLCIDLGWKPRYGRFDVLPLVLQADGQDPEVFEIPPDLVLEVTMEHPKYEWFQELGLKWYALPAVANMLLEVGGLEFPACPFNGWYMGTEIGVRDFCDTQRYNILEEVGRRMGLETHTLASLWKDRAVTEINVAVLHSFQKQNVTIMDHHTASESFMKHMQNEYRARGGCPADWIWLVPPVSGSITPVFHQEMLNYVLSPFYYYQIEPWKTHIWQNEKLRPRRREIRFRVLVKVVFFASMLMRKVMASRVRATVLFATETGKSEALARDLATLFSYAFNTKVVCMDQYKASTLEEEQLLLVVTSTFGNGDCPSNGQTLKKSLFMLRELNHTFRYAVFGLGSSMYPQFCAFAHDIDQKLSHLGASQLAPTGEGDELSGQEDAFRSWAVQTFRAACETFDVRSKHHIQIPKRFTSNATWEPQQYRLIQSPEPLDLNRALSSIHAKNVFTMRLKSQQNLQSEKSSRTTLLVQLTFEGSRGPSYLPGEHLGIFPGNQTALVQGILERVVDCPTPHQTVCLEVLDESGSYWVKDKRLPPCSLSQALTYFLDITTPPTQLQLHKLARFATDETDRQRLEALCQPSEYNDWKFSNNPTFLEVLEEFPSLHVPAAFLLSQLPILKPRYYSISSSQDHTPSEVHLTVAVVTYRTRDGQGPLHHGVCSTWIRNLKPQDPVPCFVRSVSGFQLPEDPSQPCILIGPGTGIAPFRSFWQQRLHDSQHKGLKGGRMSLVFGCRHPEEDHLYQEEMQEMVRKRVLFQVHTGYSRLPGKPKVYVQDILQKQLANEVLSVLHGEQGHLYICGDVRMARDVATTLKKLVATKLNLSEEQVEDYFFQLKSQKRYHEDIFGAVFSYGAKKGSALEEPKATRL
The test can be described thus: Inhibition of IFN-gamma/LPS-induced iNOS dimerization in mouse RAW264.7 cells by Western blot analysis. It is filed as cell-based. The procedure, abridged: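 RAW 264.7 cells seeded at 1.8 × 10⁶ cells/well and incubated 5 h. Then stimulated overnight with murine IFN-γ (100 U/mL final) and LPS (2 µg/mL final) plus 10 µM compound or vehicle (0.1% DMSO final). Lysates protein-normalized, run on 4–20% Tris–glycine gel under low-temperature SDS–PAGE in a cold room. Blotted with mouse anti-iNOS, read by infrared imaging.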
A general note: In western blotting, separated proteins are transferred to a membrane and probed.

Test [8] has as its target T1, Nitric oxide synthase, inducible. The test can be described thus: Inhibition of human iNOS.
Test [9] relates to Rattus norvegicus. The test can be described thus: Antiinflammatory activity in po dosed Lewis rat endotoxemia model assessed as inhibition of LPS-induced plasma nitrate accumulation after 6 hrs. It is filed as functional.
Test [10] relates to Rattus norvegicus. The test can be described thus: Antiinflammatory activity in Lewis rat assessed as inhibition of carrageenan-induced edema at 3 to 30 mg/kg, po administered 15 mins before carrageenan challenge measured after 5 hrs. It is filed as functional, organism-based.
In test [11] the test system is Rattus norvegicus. The test can be described thus: Antiinflammatory activity in Lewis rat assessed as inhibition of carrageenan-induced thermal hyperalgesia at 3 to 30 mg/kg, po administered 15 mins before carrageenan challenge measured after 5 hrs. It is filed as functional, organism-based.
For test [12], the system named is Rattus norvegicus. The test can be described thus: Analgesic activity in po dosed Lewis rat post operative brennan model assessed as incison-induced paw weight bearing response after 30 to 120 mins. The format is functional, organism-based.

Calls of active or inactive are those of the source. The calls are words filed in the database; no cut-off is given here.

Usually inhibition stands for the change of the read-out against control, counted positive when it falls. As a reminder, the EC50 is the concentration that produces a half-maximal response. What is called IC50 is the concentration needed to halve the response being measured. A lower IC50 goes with greater potency in that assay. Usually ED50 stands for the midpoint of the dose-response relation.

T2 sequence (P29475 whole entry): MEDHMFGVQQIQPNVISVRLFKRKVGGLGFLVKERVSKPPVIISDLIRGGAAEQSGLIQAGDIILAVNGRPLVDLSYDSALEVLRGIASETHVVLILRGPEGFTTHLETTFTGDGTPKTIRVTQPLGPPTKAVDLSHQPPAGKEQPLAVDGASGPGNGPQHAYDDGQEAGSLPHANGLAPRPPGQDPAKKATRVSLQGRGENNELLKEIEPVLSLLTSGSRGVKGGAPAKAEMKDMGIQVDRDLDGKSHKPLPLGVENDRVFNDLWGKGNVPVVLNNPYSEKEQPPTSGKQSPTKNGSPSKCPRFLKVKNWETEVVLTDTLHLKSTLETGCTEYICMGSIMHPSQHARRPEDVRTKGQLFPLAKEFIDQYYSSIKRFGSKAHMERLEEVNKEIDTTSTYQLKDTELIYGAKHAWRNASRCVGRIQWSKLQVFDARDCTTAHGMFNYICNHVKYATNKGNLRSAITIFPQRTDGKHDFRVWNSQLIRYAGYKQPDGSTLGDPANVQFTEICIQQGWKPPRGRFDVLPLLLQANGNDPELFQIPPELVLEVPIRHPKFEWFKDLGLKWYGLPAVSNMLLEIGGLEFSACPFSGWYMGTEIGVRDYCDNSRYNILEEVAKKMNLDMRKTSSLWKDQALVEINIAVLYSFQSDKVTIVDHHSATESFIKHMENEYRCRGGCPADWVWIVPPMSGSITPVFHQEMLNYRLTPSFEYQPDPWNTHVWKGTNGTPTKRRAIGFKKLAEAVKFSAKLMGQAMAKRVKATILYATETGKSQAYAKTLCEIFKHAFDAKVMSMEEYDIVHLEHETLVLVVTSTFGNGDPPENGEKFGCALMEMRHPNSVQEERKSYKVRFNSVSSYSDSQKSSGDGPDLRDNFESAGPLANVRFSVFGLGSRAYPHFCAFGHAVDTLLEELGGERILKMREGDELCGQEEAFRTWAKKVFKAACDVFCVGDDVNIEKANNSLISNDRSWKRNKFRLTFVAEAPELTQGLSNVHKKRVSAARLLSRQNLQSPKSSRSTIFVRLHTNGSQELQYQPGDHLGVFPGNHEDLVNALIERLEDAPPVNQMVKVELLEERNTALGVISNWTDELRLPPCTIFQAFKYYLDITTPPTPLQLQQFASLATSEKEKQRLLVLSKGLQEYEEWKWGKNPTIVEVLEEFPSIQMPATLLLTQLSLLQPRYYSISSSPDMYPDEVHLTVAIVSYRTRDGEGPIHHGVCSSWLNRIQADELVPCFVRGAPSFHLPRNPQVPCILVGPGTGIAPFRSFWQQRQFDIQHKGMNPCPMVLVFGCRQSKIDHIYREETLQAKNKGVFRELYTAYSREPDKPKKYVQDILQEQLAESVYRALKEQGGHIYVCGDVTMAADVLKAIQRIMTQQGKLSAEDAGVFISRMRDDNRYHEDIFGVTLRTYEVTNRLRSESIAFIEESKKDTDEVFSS
T1 sequence (P35228 whole entry): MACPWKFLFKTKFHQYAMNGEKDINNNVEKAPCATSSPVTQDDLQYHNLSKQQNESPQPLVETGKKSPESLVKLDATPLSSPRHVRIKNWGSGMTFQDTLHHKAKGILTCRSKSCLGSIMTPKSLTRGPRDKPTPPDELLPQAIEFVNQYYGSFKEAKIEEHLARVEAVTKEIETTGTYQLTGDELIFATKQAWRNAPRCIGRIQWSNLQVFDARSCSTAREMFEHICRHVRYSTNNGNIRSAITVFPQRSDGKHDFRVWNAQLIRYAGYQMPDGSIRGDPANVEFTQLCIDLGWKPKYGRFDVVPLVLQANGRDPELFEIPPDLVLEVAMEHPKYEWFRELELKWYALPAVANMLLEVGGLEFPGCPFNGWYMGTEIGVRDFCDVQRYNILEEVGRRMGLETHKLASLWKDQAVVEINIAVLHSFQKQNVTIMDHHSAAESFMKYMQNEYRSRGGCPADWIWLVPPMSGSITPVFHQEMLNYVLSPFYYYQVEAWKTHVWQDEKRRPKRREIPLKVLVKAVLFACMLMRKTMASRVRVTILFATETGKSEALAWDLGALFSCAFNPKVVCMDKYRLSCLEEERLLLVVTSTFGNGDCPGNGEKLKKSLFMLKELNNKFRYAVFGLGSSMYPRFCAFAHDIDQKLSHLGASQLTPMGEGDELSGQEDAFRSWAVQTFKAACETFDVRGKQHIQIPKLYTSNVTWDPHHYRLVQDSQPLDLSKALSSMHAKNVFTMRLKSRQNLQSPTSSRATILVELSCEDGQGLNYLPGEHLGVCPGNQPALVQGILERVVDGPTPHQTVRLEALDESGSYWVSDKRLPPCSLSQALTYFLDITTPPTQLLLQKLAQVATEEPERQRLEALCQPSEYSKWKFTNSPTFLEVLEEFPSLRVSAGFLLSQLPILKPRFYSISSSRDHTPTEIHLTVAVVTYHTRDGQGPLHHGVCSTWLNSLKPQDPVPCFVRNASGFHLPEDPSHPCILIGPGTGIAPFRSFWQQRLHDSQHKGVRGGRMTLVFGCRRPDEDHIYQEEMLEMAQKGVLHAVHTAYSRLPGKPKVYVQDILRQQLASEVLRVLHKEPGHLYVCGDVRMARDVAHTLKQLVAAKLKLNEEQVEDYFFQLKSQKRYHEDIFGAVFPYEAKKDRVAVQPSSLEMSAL

With `CN(CCCNCc1ccncc1)c1nc(-n2ccnc2)ns1`, the inhibition in [1], in [2] and in [3] was under 50% each time. The EC50 in test [4], in [5] and in [6] was over 100 µM throughout.
As for `CN(CCCNCc1ccc(F)c(F)c1)c1nc(-n2ccnc2)ns1`, the inhibition in test [1], in test [2] and in test [3] was under 50% in each case. Moreover, the 50% effective concentration (EC50) in test [4], in test [5] and in [6] was over 100 µM each time.
For the compound `Cc1cc(N(C)CCCNCc2ccc3c(c2)OCO3)nc(-n2ccnc2)n1`, the inhibition entry in test [7] is “Active”. The IC50 in test [8] stood at 0.01 µM.
For `O=C(O)CN(CCCNCc1ccc2c(c1)OCO2)c1nc(-n2ccnc2)ns1`, the inhibition in test [1], in test [2] and in test [3] was under 50% throughout. For the same compound, the EC50 in test [4], in test [5] and in test [6] was over 100 µM each time.
As to `CN(CCCNCc1ccc2c(c1)OCO2)c1nc(-n2ccnc2)ns1` [KD7040], the inhibition entry in [7] was “Active”. Moreover, 0.007 µM corresponded to half-maximal inhibition in [8] (IC50). Further, the values for the EC50 in test [4], in [5] and in [6] were 17.3 µM, 0.008 µM and over 100 µM, respectively.
In the case of `Cc1cc(C(=O)NCCN(C)Cc2ccc3c(c2)OCO3)nc(-n2ccnc2)n1`, the inhibition in [1], in test [2] and in [3] was under 50% each time. Also, the EC50 in test [4], in test [5] and in test [6] was over 100 µM throughout.
As for `CN(CCCNCc1ccccc1)c1nc(-n2ccnc2)ns1`, the inhibition in [1], in test [2] and in test [3] was under 50% in each case. The inhibition result in [7] was “Active”. The compound further displayed an IC50 in test [8] of over 100 µM. In addition, the EC50 in test [4], in test [5] and in [6] was over 100 µM throughout.
As to `Cc1cc(C(C)(C)NCCNCc2ccc3c(c2)OCO3)nc(-n2ccnc2)n1`, the inhibition in test [2] and in test [3] was under 50% each time. For the same compound, the ED50 in test [9] came out at 9.3 mg/kg. The inhibition result in test [10] and in [11] was “Active” in each case. Also, in test [12], the outcome was Active. Besides, the EC50 was over 100 µM in test [4], 2.3 µM in test [5] and over 100 µM in test [6].
Take `CN(CCCNCc1ccc2[nH]ccc2c1)c1nc(-n2ccnc2)ns1`: the inhibition in [1], in test [2] and in [3] was under 50% in each case. Besides, the EC50 in test [4], in test [5] and in test [6] was over 100 µM in each case.
Consider `Cc1cc(N(C)CCCNCc2ccc3c(c2)OCO3)nc(-n2cccc2)n1`, for which the inhibition result in [7] is “inactive”. In test [8], this compound showed an IC50 of over 100 µM.
For `CN(CCCNCc1ccc2c(c1)OC(F)(F)O2)c1nc(-n2ccnc2)ns1`, the inhibition in test [2] and in test [3] was under 50% each time. Besides, the EC50 in [4] is over 100 µM; in test [5], 8.9 µM; in test [6], over 100 µM.
For `c1cn(-c2nsc(N(CCCNCc3ccc4c(c3)OCO4)Cc3nnn[nH]3)n2)cn1`, the inhibition in test [2] and in test [3] was under 50% throughout. For the same compound, the concentration giving a half-maximal response (EC50) in test [4] was over 100 µM; in test [5] it was 4 µM; in [6], over 100 µM.

Source of the values: ChEMBL document CHEMBL1909611, “Identification and SAR of selective inducible nitric oxide synthase (iNOS) dimerization inhibitors” (Bioorg Med Chem Lett, 2011).
